The results in this text go back to ChEMBL document CHEMBL1129524, “Potent inhibitors of acyl-CoA:cholesterol acyltransferase. 2. Structure-activity relationships of novel N-(2,2-dimethyl-2,3-dihydrobenzofuran-7-yl)amides” (J Med Chem, 1996).

In one assay the target is O-acyltransferase (Oryctolagus cuniculus, UniProt G1SFD9). As to the kind of experiment: Inhibitory activity against Acyl coenzyme A:cholesterol acyltransferase 1 obtained from rabbit intestine microsomes. Summed up:
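Enzyme source was small-intestinal mucosa microsomes from cholesterol-fed rabbits. The substrate was [1-¹⁴C]oleoyl-CoA.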

For assay [1], the system named is Rattus norvegicus. The assay can be described thus: Total cholesterol lowering activity tested by administered orally to rats at dose 3(mg/kg) once a day for 3 days. It counts as functional. Summed up:
(§1)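 Male Wistar rats received the compound orally once daily for 3 days. Each night they ate a diet with 2% cholesterol, 1% cholic acid, 20% casein, 45% sucrose, 12% coconut oil, 4% KC flock, 1% vitamin mix, 7% mineral mix and 8% dried fish powder. Serum total cholesterol was then measured. Activity is the observed reduction as a percentage of the control-minus-normal difference.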

The test system of assay [2] is Rattus norvegicus. As to the kind of experiment: Total cholesterol lowering activity tested by administered orally to rats at dose 1(mg/kg) once a day for 3 days. It counts as functional. Summed up: as §1
Assay [3] has as its system Rattus norvegicus. The assay can be described thus: Total cholesterol lowering activity tested by administered orally to rats at dose 10(mg/kg) once a day for 3 days. It counts as functional. Summed up:
as §1

Assay [4] is filed under the species Rattus norvegicus. The assay can be described thus: Inhibitory activity against foam cell formation (acetyl-LDL-induced cholesteryl ester accumulation) in rat peritoneal macrophages. It counts as functional. Summed up: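 Peritoneal macrophages were prepared from rats. The IC₅₀ was determined for inhibition of acetyl-human-LDL-induced cellular cholesteryl ester accumulation.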

In assay [5] the test system is Rattus norvegicus. The assay can be described thus: Total cholesterol lowering activity tested by administered orally to cholesterol fed rats at dose 0.3(mg/kg) once a day for 3 days. It counts as functional. Summed up:
as §1

In assay [6] the test system is Rattus norvegicus. The assay can be described thus: Total cholesterol lowering activity tested by administered orally to cholesterol fed rats at dose 3(mg/kg) once a day for 3 days. It counts as functional. Summed up: as §1
Assay [7] deals with Sterol O-acyltransferase 1 (Oryctolagus cuniculus). The assay can be described thus: Inhibitory activity against Acyl coenzyme A:cholesterol acyltransferase 1 obtained from rabbit liver microsomes. (Liver microsomes are vesicles of endoplasmic reticulum, rich in cytochrome P450 enzymes.)

Some results are limits rather than exact numbers.

The term IC50 denotes the point on the concentration scale where inhibition reaches its midpoint. A low value points to inhibition by little substance. As for `CCCCCCCCOc1ccc(C(=O)Nc2c(C)cc(C)c3c2OC(C)(C)C3)cc1`, the IC50 at O-acyltransferase was > 200 nM. Compound `Cc1cc(C)c(NC(=O)C(C)(C)CCCc2ccc(CC(C)C)cc2)c2c1CC(C)(C)O2` gave an IC50 at O-acyltransferase of 40 nM. In addition, the Change in the assay with Rattus norvegicus [1] is given as -57%. For the compound `CCCCCCCCCCC1(C(=O)Nc2cccc3c2OC(C)(C)C3)CCCC1`, half-maximal inhibition against O-acyltransferase (IC50) required 500 nM.

For `Cc1cc(C)c(NC(=O)C(C)(C)CCCCc2ccccc2)c2c1CC(C)(C)O2`, the IC50 on O-acyltransferase came out at 210 nM. The compound `CCCCCCCCCCCCCCCC(=O)Nc1c(C)cc(C)c2c1OC(C)(C)C2` registered an IC50 on O-acyltransferase of 26 nM.

`Cc1cc(C)c(NC(=O)C(C)(C)CCCCCCN2CCCCC2)c2c1CC(C)(C)O2`: on O-acyltransferase, the IC50 is > 500 nM.

Take `Cc1cc(C)c(NC(=O)c2ccc(OCCCCCCOc3ccc(Cl)cc3)cc2)c2c1CC(C)(C)O2`: at O-acyltransferase, the concentration for half-maximal inhibition (IC50) was > 200 nM. On to `Cc1cc(C)c(NC(=O)C(C)(C)CCCCCOc2ccc(Cl)cc2)c2c1CC(C)(C)O2`, for which, at O-acyltransferase, the IC50 was 150 nM. In the assay with Rattus norvegicus [2], the Change is -64%. Turning to `CCCCCCCCC(C)(C)C(=O)Nc1c(C)cc(C)c2c1OC(C)(C)C2`, the 50% inhibitory concentration (IC50) at O-acyltransferase is 140 nM. For the compound `CCCCCCCCCCC(C)(C)C(=O)Nc1c(C)c(N)c(C)c2c1OC(C)(C)C2`, the IC50 at O-acyltransferase was 59 nM. On the same count and under the same terms, for `Cc1cc(C)c(NC(=O)C(C)(C)CCCOc2ccc(Cl)cc2)c2c1CC(C)(C)O2` the value was 260 nM.

Consider `Cc1cc(C)c(NC(=O)C(C)(C)CCCCOCc2ccccc2)c2c1CC(C)(C)O2`, for which the Change with Rattus norvegicus [3] is -50%. On to `Cc1cc(C)c(NC(=O)C(C)(C)CCCCCCOCC(C)C)c2c1CC(C)(C)O2`, for which, in the assay with Rattus norvegicus [3], the Change is reported as -62%. With `CCCCCCCCCCC1(C(=O)Nc2c(C)cc(C)c3c2OC(C)(C)C3)CCCC1`, the half-inhibitory concentration (IC50) on O-acyltransferase came to 170 nM. For the compound `CCCCCCCCCCCCC(C)(C)C(=O)Nc1c(C)cc(C)c2c1OC(C)(C)C2`, the IC50 at O-acyltransferase came to 33 nM.

`CCCCCCCCCCC(C)(C)C(=O)Nc1c(C)c([N+](=O)[O-])c(C)c2c1OC(C)(C)C2` had an IC50 against O-acyltransferase of 36 nM. For `CCCCCCCCCCC1(C(=O)Nc2c(C)ccc3c2OC(C)(C)C3)CCCC1`, the half-maximal inhibitory concentration (IC50) against O-acyltransferase is 240 nM. In addition, the Change with Rattus norvegicus [3] is -52%. In turn, `CCCCCCCCCCOc1ccc(C(=O)Nc2c(C)cc(C)c3c2OC(C)(C)C3)cc1` registered an IC50 on O-acyltransferase of 30 nM. Further, the Change in the assay on Rattus norvegicus [1] was found to be 0%. Turning to `Cc1cc(C)c(NC(=O)C(C)(C)CCCCOc2ccc(Cl)cc2)c2c1CC(C)(C)O2`, the midpoint of inhibition at O-acyltransferase, the IC50, lay at 330 nM. Besides, in the assay with Rattus norvegicus [3], the Change is recorded as -61%. Turning to `CCCCCCCCCCC(C)(C)C(=O)Nc1c(C)cc(C)c2c1OC(C)(C)C2`, inhibition in the assay filed under Rattus norvegicus [4] was half-maximal at 650 nM (IC50). Also, the values for the Change with Rattus norvegicus [5] and in the assay with Rattus norvegicus [2] were -44% and -61%, respectively. `Cc1cc(C)c(NC(=O)C(C)(C)CCCCCOc2ccccc2)c2c1CC(C)(C)O2`: at O-acyltransferase, the half-maximal inhibitory concentration (IC50) worked out at 86 nM. For `CCCCCCCCCCC(C)(C)C(=O)Nc1c(OC)cc(OC)cc1OC` [CL-976], in the assay listed under Rattus norvegicus [4], the IC50 came to 3800 nM. The Change in the assay on Rattus norvegicus [6] was -50%. `Cc1cc(C)c(NC(=O)C(C)(C)CCCCCCc2ccccc2)c2c1CC(C)(C)O2`: at O-acyltransferase, the IC50 was 81 nM. Consider `CCCCCCCCCCCCCCCC(=O)Nc1cccc2c1OC(C)(C)C2`, for which the IC50 against O-acyltransferase is 890 nM.

`Cc1cc(C)c(NC(=O)C(C)(C)CCCCCCOc2ccc(Cl)cc2)c2c1CC(C)(C)O2`: the IC50 against O-acyltransferase was determined as 76 nM; in the assay filed under Rattus norvegicus [4], 1500 nM. Besides, the figures for the Change in the assay with Rattus norvegicus [5] and with Rattus norvegicus [2] were -64% and -75%, respectively. Consider `CCCCCCCCCCC(C)(C)C(=O)Nc1c(OC)ccc2c1OCCC2=O`, for which the IC50 in the assay filed under Rattus norvegicus [4] is 160 nM; in assay [7], 16 nM. Further, the Change in the assay with Rattus norvegicus [5] was -66%. On to `CCCCCCCCCCCCOc1ccc(C(=O)Nc2c(C)cc(C)c3c2OC(C)(C)C3)cc1`, for which, at O-acyltransferase, it took 90 nM to reach half-maximal inhibition (IC50). Turning to `CCCOCCCCCCOc1ccc(C(=O)Nc2c(C)cc(C)c3c2OC(C)(C)C3)cc1`, on O-acyltransferase, the IC50 is > 200 nM. As to `Cc1cc(C)c(NC(=O)C(C)(C)CCCCCc2ccccc2)c2c1CC(C)(C)O2`, it took 120 nM to reach half-maximal inhibition on O-acyltransferase (IC50). Moreover, the Change in the assay with Rattus norvegicus [3] was -66%.

Compound `CCCCCCCCCCC(C)(C)C(=O)Nc1c(C)c(N(C)C)c(C)c2c1OC(C)(C)C2` showed an IC50 in the assay filed under Rattus norvegicus [4] of 30 nM. For the same compound, the values for the Change with Rattus norvegicus [5] and in the assay on Rattus norvegicus [2] were -71% and -88%, respectively.

As for `Cc1ccc(OCCCCCCC(C)(C)C(=O)Nc2c(C)cc(C)c3c2OC(C)(C)C3)cc1`, the half-inhibitory concentration (IC50) against O-acyltransferase was 50 nM.
